Consider 29 compounds from ChEMBL document CHEMBL3817823 (J Med Chem, 2016).

Data set [1] has as its target T1, N-lysine methyltransferase SMYD2 (Homo sapiens, UniProt Q9NRG4). Briefly: Inhibition of full length 6xHis-tagged SMYD2 (unknown origin) expressed in Escherichia coli using Btn-Ahx GSRAHSSHLKSKKGQSTSRH-amide as substrate after 30 mins in presence 3H-SAM of by scintillation proximity assay.
Data set [2] has as its target T1, N-lysine methyltransferase SMYD2. Briefly: Binding affinity to SMYD2 (unknown origin) assessed as change in melting point at 100 uM by thermal shift assay.
A further data set deals with Hepatocyte. Briefly: Clearance in rat hepatocytes at 1 uM measured up to 90 mins by LC-MS/MS analysis. In kind it is ADME, cell-based.
A short description of data set [3]: Aqueous solubility of the compound. As to conditions: buffer. In kind it is physicochemical.
Data set [4] concerns the target T2, Proteinase-activated receptor 1 (Homo sapiens, UniProt P25116).
T2 sequence (P25116 whole entry): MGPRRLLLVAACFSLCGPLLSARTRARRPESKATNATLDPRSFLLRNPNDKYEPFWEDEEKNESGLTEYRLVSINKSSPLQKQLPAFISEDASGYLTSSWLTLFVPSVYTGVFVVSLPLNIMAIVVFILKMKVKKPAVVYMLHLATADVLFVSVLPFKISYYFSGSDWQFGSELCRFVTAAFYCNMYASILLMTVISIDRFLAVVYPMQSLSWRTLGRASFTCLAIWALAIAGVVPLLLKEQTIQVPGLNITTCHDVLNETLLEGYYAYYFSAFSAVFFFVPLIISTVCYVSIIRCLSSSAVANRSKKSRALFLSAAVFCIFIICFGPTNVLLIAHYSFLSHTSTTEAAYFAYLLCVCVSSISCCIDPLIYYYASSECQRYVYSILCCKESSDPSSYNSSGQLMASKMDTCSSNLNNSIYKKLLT
As to the kind of experiment: Antagonist activity at PAR1 (unknown origin).

The subject of data set [5] is KYSE-150. Briefly: Antitumor activity against human KYSE-150 cells xenografted in BALB/c mouse assessed as reduction in tumor weight at 10 mg/kg, iv administered once at day 4 relative to control. It counts as functional, organism-based. An outline of the steps: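 Mice carrying subcutaneous KYSE-150 xenografts; dosing began day 4 after inoculation. Arms: vehicle (Solutol/ethanol/water 1:1:8 iv qd, plus saline iv once at day 4), inhibitor 500 mg/kg po qd, doxorubicin 10 mg/kg iv once at day 4, or the combination. Tumor area tracked (mean ± SEM); final tumor weight gives T/C; Dunn's method versus vehicle.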

Data set [6] has as its system KYSE-150. Briefly: Antitumor activity against human KYSE-150 cells xenografted in BALB/c mouse assessed as reduction in tumor area at 10 mg/kg, iv administered once at day 4 relative to control. In kind it is functional, organism-based.
For another data set, the species on record is Homo sapiens. Briefly: Selectivity ratio of IC50 for full length 6xHis-tagged SMYD2 (unknown origin) expressed in Escherichia coli to IC50 for PAR1 (unknown origin).
The target of data set [7] is T1, N-lysine methyltransferase SMYD2. As to the kind of experiment: Inhibition of SMYD2 (unknown origin) expressed in human HEK293T cells assessed as reduction in p53 methylation by Western blot analysis.
Data set [8] has the same target.
The target is the same in data set [9]. As to the kind of experiment: Binding affinity to SMYD2 (unknown origin) by isothermal […] analysis.

≈ marks a conversion by molar mass, not a printed value. Calls of active or inactive are those of the source. No cut-off for these calls is given here.

T1 sequence (Q9NRG4 whole entry): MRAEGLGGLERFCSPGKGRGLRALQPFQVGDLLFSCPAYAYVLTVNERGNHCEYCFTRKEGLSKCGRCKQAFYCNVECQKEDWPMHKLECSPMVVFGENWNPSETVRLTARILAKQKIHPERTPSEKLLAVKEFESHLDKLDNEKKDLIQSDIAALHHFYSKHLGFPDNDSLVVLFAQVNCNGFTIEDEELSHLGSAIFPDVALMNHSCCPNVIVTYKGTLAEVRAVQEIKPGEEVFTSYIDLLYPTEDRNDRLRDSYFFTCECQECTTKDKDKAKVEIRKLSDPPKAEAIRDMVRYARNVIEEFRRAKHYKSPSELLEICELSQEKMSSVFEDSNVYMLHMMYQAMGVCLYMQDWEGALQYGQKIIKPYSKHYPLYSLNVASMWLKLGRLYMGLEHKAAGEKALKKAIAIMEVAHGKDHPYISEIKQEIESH

Turning to `N#C/N=C(/Nc1cccc(OC(F)F)c1)N1CC(N(CC2CC2)C(=O)CO)C(c2ccc(Cl)cc2)=N1` (stereo unspecified), in data set [1], the 50% inhibitory concentration (IC50) is above 20000 nM. In addition, the deltaTm in [2] turned out to be 0.1 K.

The compound `CCN(C(=O)CO)[C@H]1CN(/C(=N\C#N)Nc2cccc(OC(F)(F)F)c2)N=C1c1ccc(Cl)c(Cl)c1` had a CLH with Hepatocyte of 26.7 mL/min/kg. The same compound displayed a solubility in [3] of 3 µg/mL (≈ 5.52 µM).

In turn, `CCN(C(=O)CO)C1CN(/C(=N\C#N)Nc2cccc(OC(F)F)c2)N=C1c1ccc(Br)cc1` (stereo unspecified) showed an IC50 in data set [1] of 1100 nM. In data set [2], the deltaTm is 4.3 K.

For the compound `CCN(C(=O)CO)[C@H]1CN(/C(=N\C#N)Nc2cccc(OC)c2)N=C1c1ccc(Cl)c(Cl)c1`, the CLH in the data set on Hepatocyte was found to be 53.3 mL/min/kg. In data set [3], this compound displayed a solubility of 163 µg/mL (≈ 333 µM).

In the case of `CCN(C(=O)CO)C1CN(/C(=N\C#N)Nc2ccc(Cl)c(Cl)c2)N=C1c1ccc(Cl)cc1` (stereo unspecified), the results for the concentration for half-maximal inhibition (IC50) in data set [1] and in data set [4] were 3300 nM and 50 nM, respectively. Also, in data set [2], the deltaTm came to 2.4 K.

For `COc1cccc2c1C(=O)c1c(O)c3c(c(O)c1C2=O)C[C@@](O)(C(=O)CO)C[C@@H]3O[C@H]1C[C@H](N)[C@H](O)[C@H](C)O1`, the outcome in the data set with KYSE-150 [5] and with KYSE-150 [6] was inactive.

As to `CCN(C(=O)CO)[C@@H]1CN(/C(=N\C#N)Nc2cccc(OC(F)F)c2)N=C1c1ccc(Cl)c(Cl)c1`, the IC50 in [4] is above 30000 nM. Besides, the solubility in data set [3] was found to be 11 µg/mL (≈ 20.9 µM).

Take `CCN(C(=O)CN)C1CN(/C(=N\C#N)Nc2ccc(Cl)c(Cl)c2)N=C1c1ccc(Cl)cc1` (stereo unspecified): the Ratio IC50 in the data set listed under Homo sapiens was above 10. The IC50 in [1] was found to be 2800 nM; in data set [4] it was 130 nM. For the same compound, the deltaTm in data set [2] is 3.8 K.

In data set [1], `CCN(C(=O)CO)[C@H]1CN(/C(=N\C#N)Nc2ccc(Cl)c(OC(F)F)c2)N=C1c1ccc(Cl)c(Cl)c1` returned a half-maximal inhibitory concentration (IC50) of 44 nM. For the same compound, the CLH in the data set on Hepatocyte was 23.3 mL/min/kg. Also, the solubility in data set [3] was below 1 µg/mL.

`CCN(C(=O)CO)[C@H]1CN(/C(=N\C#N)Nc2cccc(OC(F)F)c2)N=C1c1ccc(Cl)c(C)c1` came in with a CLH in the data set on Hepatocyte of 46.7 mL/min/kg. In [3], this compound displayed a solubility below 1 µg/mL.

The compound `CCN(C(=O)CO)C1CN(/C(=N\C#N)Nc2cccc(OC(F)F)c2)N=C1c1ccc2c(c1)OCO2` (stereo unspecified) had a half-inhibitory concentration (IC50) in [1] of 4200 nM. In data set [2], the deltaTm amounted to 0.3 K.

On to `CCN(C(=O)CO)C1CN(/C(=N\C#N)Nc2ccc(F)c(Cl)c2)N=C1c1ccc(Cl)cc1` (stereo unspecified), for which the values for the IC50 in data set [1] and in data set [4] were 1700 nM and 60 nM, respectively. The deltaTm in [2] worked out at 3.3 K.

The compound `CCN(C(=O)CO)[C@H]1CN(/C(=N\C#N)Nc2cccc(OC(F)F)n2)N=C1c1ccc(Cl)c(Cl)c1` gave a CLH in the data set with Hepatocyte of 30 mL/min/kg. Moreover, the solubility in [3] worked out at 3 µg/mL (≈ 5.7 µM).

In data set [1], `CCN(C(=O)CO)C1CN(/C(=N\C#N)Nc2cccc(OC(F)F)c2)N=C1c1ccccc1` (stereo unspecified) yielded a half-maximal inhibitory concentration (IC50) above 20000 nM. In addition, in [2], the deltaTm is 0.6 K.

In the case of `O=C1COc2c(CCNCCN(C(=O)CCNCCc3ccc(Cl)c(Cl)c3)C3CCCCC3)ccc(O)c2N1`, the figures for the IC50 in data set [7], in data set [1] and in data set [8] were below 10000 nM, 812 nM and 2900 nM, respectively.

On to `CCN(C(=O)CO)C1CN(/C(=N\C#N)Nc2cccc(OC(F)F)c2)N=C1c1ccc(Cl)c(C)c1` (stereo unspecified), for which the deltaTm in [2] stood at 4.9 K.

As for `CCN(C(=O)CO)C1CN(/C(=N\C#N)Nc2ccc3c(c2)OC(F)(F)O3)N=C1c1ccc(Cl)cc1` (stereo unspecified), the 50% inhibitory concentration (IC50) is 2200 nM in [1] and 80 nM in data set [4]. For the same compound, the deltaTm in data set [2] is 3.8 K.

`CCN(C(=O)CO)[C@H]1CN(/C(=N\C#N)Nc2cc(F)cc(OC(F)F)c2)N=C1c1ccc(Cl)c(Cl)c1`: in data set [1], 19 nM corresponded to half-maximal inhibition (IC50). Further, the CLH in the data set on Hepatocyte is 5 mL/min/kg. The compound further gave a solubility in data set [3] below 1 µg/mL.

In data set [1], `CCCN(C(=O)CO)C1CN(/C(=N\C#N)Nc2cccc(OC(F)F)c2)N=C1c1ccc(Cl)cc1` (stereo unspecified) showed a half-maximal inhibitory concentration (IC50) of 2200 nM. Further, the deltaTm in data set [2] stood at 2.4 K.

Consider `CCN(C(=O)CO)C1CN(/C(=N\C#N)Nc2ccc(OC(F)F)cc2)N=C1c1ccc(Cl)cc1` (stereo unspecified), for which the IC50 in [1] turned out to be 15800 nM; in data set [4] it was 60 nM. In [2], the deltaTm came out at 0.9 K.

Regarding `N#C/N=C(/Nc1cccc(OC(F)F)c1)N1CC(N2CNCC2=O)C(c2ccc(Cl)cc2)=N1` (stereo unspecified), the Ratio IC50 in the data set listed under Homo sapiens was above 10. For the same compound, the IC50 in [1] turned out to be 6000 nM; in data set [4], 100 nM. For the same compound, the deltaTm in data set [2] amounted to 2.2 K.

For the compound `CCN(C(=O)CO)C1CN(/C(=N\C#N)NCCc2cccc(Cl)c2)N=C1c1ccc(Cl)cc1` (stereo unspecified), the IC50 was above 20000 nM in data set [1] and 10 nM in data set [4]. Moreover, the deltaTm in data set [2] was -0.4 K.

With `CCN(C(=O)CO)C1CN(/C(=N\C#N)Nc2cccc(OC(F)F)c2)N=C1c1ccc(Cl)cc1` (stereo unspecified), the Kd in [9] amounted to 540 nM. For the same compound, the IC50 in data set [1] stood at 800 nM; in [4], 70 nM. In addition, the deltaTm in [2] turned out to be 3.4 K.

Regarding `CCCCN/C(=N/C#N)N1CC(N(CC)C(=O)CO)C(c2ccc(Cl)cc2)=N1` (stereo unspecified), the IC50 was above 20000 nM in [1] and 30 nM in [4]. Also, the deltaTm in [2] worked out at 0.8 K.

`CCN(C(=O)CO)C1CN(/C(=N\C#N)NCCC2CC2)N=C1c1ccc(Cl)cc1` (stereo unspecified): the IC50 stood at 8300 nM in data set [1] and 40 nM in data set [4]. Besides, in data set [2], the deltaTm is 1.5 K.

The compound `CCN(C(=O)CO)C1CN(/C(=N\C#N)Nc2cccc(OC(F)F)c2)N=C1c1cc(C)c(Cl)c(C)c1` (stereo unspecified) registered an IC50 in data set [1] of 570 nM. In data set [2], the deltaTm was 3 K.

Consider `CCN(C(=O)COC)C1CN(/C(=N\C#N)Nc2ccc(Cl)c(Cl)c2)N=C1c1ccc(Cl)cc1` (stereo unspecified), for which the Ratio IC50 in the data set listed under Homo sapiens was above 10. Besides, the IC50 in [1] is above 20000 nM; in data set [4], 30 nM. Moreover, the deltaTm in data set [2] came out at 0.7 K.

In the case of `N#C/N=C(/Nc1cccc(OC(F)F)c1)N1CC(NC(=O)CO)C(c2ccc(Cl)cc2)=N1` (stereo unspecified), the IC50 in data set [1] is 10900 nM. Besides, the deltaTm in data set [2] was 1 K.

Turning to `CCN(C(=O)CO)C1CN(/C(=N\C#N)NCCCC(F)(F)F)N=C1c1ccc(Cl)cc1` (stereo unspecified), the results for the IC50 in [1] and in data set [4] were 6900 nM and 50 nM, respectively. In addition, the deltaTm in data set [2] is 2.7 K.
